This note sets out measurements from PubChem BioAssay AID493180 (Broad Institute, 2011).

Several values for one entry are separate records, joined by “and”; a condition that tells them apart may be missing. Identical values can stand only once. Activity calls are given as the source filed them.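 Rule for the calls: active = fitted curve reaching 40% activation at or below the top valid tested dose; inactive = the rest, or activity counter to the expected direction.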

In the first assay the test system is U2OS HRE-luciferase reporter, luminescence, HIF pathway activation. Put plainly: HRE-driven luciferase induction, U2OS – cell-based, luminescence, dry powder, set 3, dose response (AID 493180).
Settings: not given
The method, boiled down: (§1)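 Assay system – human osteosarcoma U2OS cells with stable 3xHRE-driven luciferase reporter · Amount – 6,000 U2OS reporter cells per well · Compound – 8 concentrations, 3-fold dilution steps · Detection – luciferase luminescence measured with Steady-Glo reagent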
For `O=C(NCCCN1CCOCC1)c1cc(-c2ccccc2)on1`, the AC40 is > 38 µM (inactive). Turning to `O=C(Nc1cn2ccccc2n1)c1cc(-c2ccccc2)on1`, the AC40 is > 4.6 µM (inactive).

Turning to `O=C(NCCN1CCOCC1)c1cc(-c2ccccc2)on1`, the AC40 is > 38 µM (inactive). Regarding `OCCCNc1nc(-c2ccccn2)nnc1-c1ccccc1`, the AC40 is 22.2 µM.

Take `O=C(c1cc(-c2ccccc2)on1)N1CCC(N2CCOCC2)CC1`: the AC40 is > 4.6 µM (inactive). Still for that read-out and setting: for `COc1ccccc1N1CCN(Cc2ccc(O)c3ncccc23)CC1` the value was > 38 µM (inactive); for `Clc1cccc(CNc2nc(-c3ccccn3)nnc2-c2ccccc2)c1`, 2.21 µM; for `c1ccc(-c2ccc(CNc3nc(-c4ccccn4)nnc3-c3ccccc3)cc2)cc1`, 1.09 µM. Take `Cc1ccccc1CNc1nc(-c2ccccn2)nnc1-c1ccccc1`: the AC40 was 5.58 µM. `Cc1ccc(Nc2nc(-c3ccccn3)nnc2-c2ccccc2)cn1`: the AC40 is 13.6 µM. Consider `c1ccc(-c2nnc(-c3ccccn3)nc2NCC2CCOCC2)cc1`, for which the AC40 was 22.8 µM. With `CC(C)(C)OC(=O)N1CCN(Cc2ccc(O)c3ncccc23)CC1`, the AC40 is > 4.6 µM (inactive).

Regarding `CC(Nc1nc(-c2ccccn2)nnc1-c1ccccc1)c1ccccc1` (stereo not drawn), the AC40 was 1.94 µM.

In the case of `Cc1cccc(CNc2nc(-c3ccccn3)nnc2-c2ccccc2)c1`, the AC40 was 4.5 µM. In the case of `c1ccc(-c2nnc(-c3ccccn3)nc2Nc2cnc3ccccc3n2)cc1`, the AC40 was 7.45 µM. On to `C[C@@H](Nc1nc(-c2ccccn2)nnc1-c1ccccc1)c1ccccc1`, for which the AC40 was 5.22 µM. Consider `c1ccc(-c2nnc(-c3ccccn3)nc2N2CCC(c3ccccc3)C2)cc1` (stereo not drawn), for which the AC40 was 2.54 µM. Regarding `Oc1ccc(CN2CCC3CCCCC3C2)c2cccnc12` (stereo not drawn), the AC40 is 34.8 µM. For the compound `O=C(NCCCn1ccnc1)c1cc(-c2ccccc2)on1`, the AC40 was 28.9 µM.

With `O=C(Nc1nc(-c2ccccc2)cs1)c1cc(-c2ccccc2)on1`, the AC40 is > 4.6 µM (inactive). The same measure, in the same setting: for `COc1cccc(CNc2nc(-c3ccccn3)nnc2-c2ccccc2)c1` the value was 2.83 µM; for `O=C(Nc1ccc2ccccc2n1)c1cc(-c2ccccc2)on1`, > 4.6 µM (inactive).

On to `CN(C)c1nc(-c2ccccn2)nnc1-c1ccccc1`, for which the AC40 was 12.9 µM.

On to `O=C(NCCCCO)c1cc(-c2ccccc2)on1`, for which the AC40 is 12 µM. As to `C[C@H](Nc1nc(-c2ccccn2)nnc1-c1ccccc1)C1CCCCC1`, the AC40 was 2.59 µM. Turning to `O=C(c1cc(-c2ccccc2)on1)N1CCC(CO)CC1`, the AC40 is > 4.6 µM (inactive).

For `COc1ccc(CNc2nc(-c3ccccn3)nnc2-c2ccccc2)cc1`, the AC40 is 3.7 µM. Still for that read-out and setting: in the case of `c1ccc(-c2nnc(-c3ccccn3)nc2NCc2ccccn2)cc1` it was 22 µM; in that of `CCCCNC(=O)c1cc(-c2ccccc2)on1`, > 38 µM (inactive); in that of `c1ccc(CCNc2nc(-c3ccccn3)nnc2-c2ccccc2)cc1`, 2.69 µM. In the case of `Oc1ccc(CN2CCc3ccccc3C2)c2cccnc12`, the AC40 was 14.1 µM. In the case of `Cc1ccc(CNc2nc(-c3ccccn3)nnc2-c2ccccc2)cc1`, the AC40 was 3.58 µM. With `c1ccc(-c2cnc(Nc3nc(-c4ccccn4)nnc3-c3ccccc3)s2)cc1`, the AC40 was > 4.6 µM (inactive).

As to `c1ccc(-c2nnc(-c3ccccn3)nc2N2CCC(N3CCOCC3)CC2)cc1`, the AC40 was 7.47 µM.

As for `O=C(NCCCO)c1cc(-c2ccccc2)on1`, the AC40 was > 38 µM (inactive). Still for that read-out and setting: in the case of `C=CCNc1nc(-c2ccccn2)nnc1-c1ccccc1` it was 7.74 µM; in that of `CC(C)(C)CCNc1nc(-c2ccccn2)nnc1-c1ccccc1`, 3.2 µM and 1.8 µM; in that of `c1ccc(CNc2nc(-c3ccccn3)nnc2-c2ccccc2)cc1`, 5.63 µM. Take `OCC1CCN(Cc2ccc(O)c3ncccc23)CC1`: the AC40 was > 4.6 µM (inactive). Still for that read-out and setting: in the case of `Cn1c(-c2ccccc2)cnc1Nc1nc(-c2ccccn2)nnc1-c1ccccc1` it was 5.83 µM; in that of `Oc1ccc(CNC2Cc3ccccc3C2)c2cccnc12`, > 38 µM (inactive); in that of `c1ccc(-c2nnc(-c3ccccn3)nc2NCC2CC2)cc1`, 7.63 µM. For the compound `c1ccc(-c2nnc(-c3ccccn3)nc2Nc2nc3ccccc3s2)cc1`, the AC40 is 5.89 µM. As for `O=C(c1cc(-c2ccccc2)on1)N1CCc2cccnc21`, the AC40 is > 4.6 µM (inactive). Still for that read-out and setting: for `CN1CCN(c2nc(-c3ccccn3)nnc2-c2ccccc2)CC1` the value was 21.7 µM.

With `c1ccc(-c2nnc(Nc3nc(-c4ccccn4)nnc3-c3ccccc3)s2)cc1`, the AC40 is 25.3 µM.

Regarding `c1ccc(-c2nnc(-c3ccccn3)nc2NCCN2CCOCC2)cc1`, the AC40 is 15.3 µM. Consider `c1ccc(-c2nnc(-c3ccccn3)nc2NCCCN2CCOCC2)cc1`, for which the AC40 is 7.33 µM. On to `Cc1ccc(CNc2nc(-c3ccccn3)nnc2-c2ccccc2)cc1C`, for which the AC40 is 2.12 µM. In the case of `c1ccc(-c2nnc(-c3ccccn3)nc2NCc2cccnc2)cc1`, the AC40 was 16.3 µM.

In the case of `c1ccc(-c2nnc(-c3ccccn3)nc2N2CCN(c3ccncc3)CC2)cc1`, the AC40 is 4.63 µM. In the case of `CC(C)(C)c1ccc(CNc2nc(-c3ccccn3)nnc2-c2ccccc2)cc1`, the AC40 is 2.15 µM. Regarding `c1ccc(-c2nnc(-c3ccccn3)nc2NCC2CCCCC2)cc1`, the AC40 was 3.5 µM. On to `C[C@@H](Nc1nc(-c2ccccn2)nnc1-c1ccccc1)C1CCCCC1`, for which the AC40 was 5.21 µM. As for `Cc1cccc(Nc2nc(-c3ccccn3)nnc2-c2ccccc2)n1`, the AC40 is 14.2 µM.

For `OCC1CCN(c2nc(-c3ccccn3)nnc2-c2ccccc2)CC1`, the AC40 was 21.1 µM. As to `c1ccc(-c2nnc(-c3ccccn3)nc2N2CCC(C3CCCCC3)C2)cc1` (stereo not drawn), the AC40 is 1.5 µM. Still for that read-out and setting: for `O=C(NCCN1CCCCC1)c1cc(-c2ccccc2)on1` the value was 2.5 µM; for `c1ccc(-c2cccc(CNc3nc(-c4ccccn4)nnc3-c3ccccc3)c2)cc1`, 1 µM; for `O=C(NCC1CC1)c1cc(-c2ccccc2)on1`, 31 µM. For the compound `c1ccc(-c2csc(Nc3nc(-c4ccccn4)nnc3-c3ccccc3)n2)cc1`, the AC40 was 1.39 µM. Still for that read-out and setting: for `c1ccc(-c2nnc(-c3ccccn3)nc2NCCc2ccccn2)cc1` the value was 12.5 µM. With `O=C(Nc1nc2ccccc2s1)c1cc(-c2ccccc2)on1`, the AC40 was > 1.5 µM (inactive).

Tested on in another assay: not listed separately
The assay is described as above. Conditions: U2OS HRE-luciferase reporter, luminescence, HIF pathway activation; at 38 µM (top of the series). In a few lines: as §1
(A reporter such as luciferase makes a cellular process visible.)
With `O=C(NCc1ccccc1)c1cc(-c2ccccc2)on1`, the activation is 0.892% (inactive). As to `Cn1c(-c2ccccc2)cnc1NC(=O)c1cc(-c2ccccc2)on1`, the activation is 0.636% (inactive). In the case of `Cc1ccccc1CNC(=O)c1cc(-c2ccccc2)on1`, the activation is 1.28% (inactive). Regarding `O=C(NC1Cc2ccccc2C1)c1cc(-c2ccccc2)on1`, the activation was 2.88% (inactive). `O=C(Nc1ncc2ccccc2n1)c1cc(-c2ccccc2)on1`: the activation was 2.48% (inactive). Consider `O=C(NC1CCc2ccccc2C1)c1cc(-c2ccccc2)on1` (stereo not drawn), for which the activation is -0.627% (inactive). The same measure, in the same setting: for `N#CC1(c2ccccc2)CCN(Cc2ccc(O)c3ncccc23)CC1` the value was 6.8% (inactive); for `CN1CCN(C(=O)c2cc(-c3ccccc3)on2)CC1`, -0.645% (inactive); for `Oc1ccc(CN2CCc3ccccc3C2)c2cccnc12`, 1.34% (inactive). On to `O=C(Nc1cnc2ccccc2c1)c1cc(-c2ccccc2)on1`, for which the activation is 0.049% (inactive). In the case of `O=C(NCC1CCCCC1)c1cc(-c2ccccc2)on1`, the activation was 3.45% (inactive). For the compound `O=C(Nc1nnc(-c2ccccc2)s1)c1cc(-c2ccccc2)on1`, the activation was 0.329% (inactive).

For `CC(C)(C)CCNC(=O)c1cc(-c2ccccc2)on1`, the activation was 19.3% (inactive). As for `O=C(c1cc(-c2ccccc2)on1)N1CCN(c2ccncc2)CC1`, the activation is -1.02% (inactive). In the case of `Cc1cccc(CNC(=O)c2cc(-c3ccccc3)on2)c1`, the activation is -1.13% (inactive).

For the compound `Oc1ccc(CN2CCC(Cc3ccccc3)CC2)c2cccnc12`, the activation was 22.2% (inactive). Still for that read-out and setting: in the case of `Oc1ccc(CNC2CCc3ccccc32)c2cccnc12` (stereo not drawn) it was 11.5% (inactive); in that of `CN(C)CCNC(=O)c1cc(-c2ccccc2)on1`, 1.68% (inactive); in that of `Cc1ccc(NC(=O)c2cc(-c3ccccc3)on2)cn1`, 1.37% (inactive). Same read-out and setting: for `CC1CN(Cc2ccc(O)c3ncccc23)CC(C)O1` (stereo not drawn) the value was 2.27% (inactive); for `Cc1ccc(CNC(=O)c2cc(-c3ccccc3)on2)cc1`, -0.867% (inactive). On to `O=C(c1cc(-c2ccccc2)on1)N1CCC(N2CCCC2)CC1`, for which the activation is 0.044% (inactive).

Take `Cn1c(NC(=O)c2cc(-c3ccccc3)on2)nc2ccccc21`: the activation was 0.384% (inactive). In the case of `O=C(Nc1ncc(-c2ccccc2)o1)c1cc(-c2ccccc2)on1`, the activation was -0.837% (inactive).

On to `Cc1cccc(NC(=O)c2cc(-c3ccccc3)on2)n1`, for which the activation was 1.4% (inactive).
